Measured values reported in ChEMBL document CHEMBL1156265, “Furo[2,3-b]pyridine-based cannabinoid-1 receptor inverse agonists: synthesis and biological evaluation. Part 1” (Bioorg Med Chem Lett, 2010).

Legend:
Type in all cases: functional
Rattus norvegicus [1] = assay: Reduction of body weight in DIO rat assessed as weight change at 1 mg/kg, po daily measured 18 hrs post dose on day 13; set-up: scale not given: the % may be the effect or the level left
In short: (§1)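 Chronic study in diet-induced obese rats with daily oral dosing at 1 mg/kg (for some compounds 0.1 and 0.3 mg/kg as well). Body weight change and cumulative food intake suppression were measured relative to vehicle. The 14-day study ended 18 h after the day-14 dose; one study ended on day 13.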

Rattus norvegicus [2] = assay: Suppression of cumulative food intake in rat at 1 mg/kg, po after 13 days relative to control; in short: as §1
Rattus norvegicus [3] = assay: Reduction of body weight in rat at 1 mg/kg, po after 13 days relative to control; set-up: scale not given: the % may be the effect or the level left; in short: as §1

C[C@H](NC(=O)C(C)(C)Oc1ccc(C(F)(F)F)cn1)[C@@H](Cc1ccc(Cl)cc1)c1cccc(C#N)c1 [TARANABANT]
Activity (Rattus norvegicus [1]): 6%
Activity (Rattus norvegicus [2]): 21%
Activity (Rattus norvegicus [3]): 6%
